For experiment [1], the target named is T1, Sphingosine kinase 1 (Homo sapiens, UniProt Q9NYA1). Kind of experiment: Inhibition of His6x-tagged recombinant sphingosine kinase 1 expressed in HEK293 cells at 10.7 uM. The class given is cell-based. In a few lines:
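Affinity-purified His6X-tagged SphK1, recombinantly overexpressed in HEK293 cells. Substrate was 25 µM D-erythro-sphingosine in SKAAB buffer, without BSA conjugation or Triton X-100 micelles. Compounds screened at 10.7 µM, with DMSO controls at ≤5% of reaction volume. Reported as % inhibition, averages of two separate experiments.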

The target in experiment [2] is T1, Sphingosine kinase 1. Kind of experiment: Non-competitive inhibition of recombinant sphingosine kinase 1 using ATP as substrate by Lineweaver-Burke plot analysis.
The target in experiment [3] is T2, Sphingosine kinase 2 (Homo sapiens) (UniProt Q9NRA0).
T2 sequence (whole entry): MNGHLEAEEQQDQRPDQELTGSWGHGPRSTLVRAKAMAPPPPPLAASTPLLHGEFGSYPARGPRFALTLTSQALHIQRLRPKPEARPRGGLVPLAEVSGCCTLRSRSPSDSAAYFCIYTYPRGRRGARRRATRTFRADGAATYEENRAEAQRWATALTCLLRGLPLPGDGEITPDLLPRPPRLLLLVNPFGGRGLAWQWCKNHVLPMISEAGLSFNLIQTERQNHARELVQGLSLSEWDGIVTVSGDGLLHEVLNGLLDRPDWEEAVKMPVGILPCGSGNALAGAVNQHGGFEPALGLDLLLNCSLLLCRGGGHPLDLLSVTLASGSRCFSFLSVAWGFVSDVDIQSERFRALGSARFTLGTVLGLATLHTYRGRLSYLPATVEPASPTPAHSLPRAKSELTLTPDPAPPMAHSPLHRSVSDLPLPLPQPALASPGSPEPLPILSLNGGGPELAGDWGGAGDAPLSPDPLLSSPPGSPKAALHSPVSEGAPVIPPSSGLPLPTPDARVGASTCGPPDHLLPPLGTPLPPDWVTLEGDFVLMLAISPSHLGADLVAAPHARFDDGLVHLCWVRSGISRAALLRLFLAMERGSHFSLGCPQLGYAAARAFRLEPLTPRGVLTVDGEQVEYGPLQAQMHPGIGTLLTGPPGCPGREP
Kind of experiment: Inhibition of sphingosine kinase 2 up to 25 uM. The method in brief:
(§1)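 SphK2 activity assay in SKAAB buffer supplemented with 1 M KCl. Substrate was D-erythro-sphingosine delivered without BSA or Triton X-100. DMSO ≤5% of reaction volume.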

Experiment [4] addresses T1, Sphingosine kinase 1. Kind of experiment: Inhibition of sphingosine kinase 1 in human A549 cells assessed as reduction in sphingosine-1-phosphate cellular level at 1 uM after 48 hrs by thin layer chromatography relative to control. The class given is cell-based. The method in brief:
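A549 cells treated with 1 µM compound for 48 h. SphK activity assays were run on whole-cell lysates, lipids were separated by thin layer chromatography, and S1P was compared with DMSO-treated controls.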

In experiment [5] the test system is MCF7. Kind of experiment: Cytotoxicity against human MCF7 cells after 48 hrs by sulforhodamine B assay. Particulars: MCF7, 48 h. The class given is functional, cell-based.
The test system of experiment [6] is MCF7. Kind of experiment: Cytotoxicity against human tamoxifen-resistant MCF7 cells after 48 hrs by sulforhodamine B assay. To be noted: MCF7, 48 h. The class given is functional, cell-based.
The nature of experiment [7]: Cytotoxicity against human NCI/ADR cells after 48 hrs by sulforhodamine B assay. The class given is functional, cell-based. Particulars: NCI/ADR-RES.
The subject of another experiment is NCI-H460. Kind of experiment: Cytotoxicity against human H460 cells after 48 hrs by sulforhodamine B assay. The class given is functional, cell-based. To be noted: NCI-H460, 48 h.
In the next experiment the test system is NCI-H226. Kind of experiment: Cytotoxicity against human NCI-H226 cells after 48 hrs by sulforhodamine B assay. The class given is functional, cell-based. Particulars: NCI-H226, 48 h.
In the next experiment the test system is U-251. Kind of experiment: Cytotoxicity against human U251 cells after 48 hrs by sulforhodamine B assay. The class given is functional, cell-based. Particulars: U-251, 48 h.
Experiment [8] in a line: Cytotoxicity against human U87MG cells after 48 hrs by sulforhodamine B assay. The class given is functional, cell-based, U-87MG ATCC. Particulars: U-87 MG.
Another experiment relates to PANC-1. Kind of experiment: Cytotoxicity against human PANC1 cells after 48 hrs by sulforhodamine B assay. The class given is functional, cell-based. Particulars: PANC-1, 48 h.
In the next experiment the test system is MIA PaCa-2. Kind of experiment: Cytotoxicity against human MIAPaCa2 cells after 48 hrs by sulforhodamine B assay. To be noted: MIA PaCa-2, 48 h. The class given is functional, cell-based.
The subject of the next experiment is BXPC-3. Kind of experiment: Cytotoxicity against human BxPC3 cells after 48 hrs by sulforhodamine B assay. The class given is functional, cell-based. To be noted: BXPC-3, 48 h.
A short description of experiment [9]: Cytotoxicity against human KG1a cells after 48 hrs by sulforhodamine B assay. The class given is functional, cell-based. To be noted: KG-1a.
A short description of experiment [10]: Cytotoxicity against human Kusami-3 cells after 48 hrs by sulforhodamine B assay. The class given is functional, cell-based. Particulars: Kusami-3, 48 h.
Experiment [11] has as its system HL-60. Kind of experiment: Cytotoxicity against human HL60 cells after 48 hrs by sulforhodamine B assay. The class given is functional, cell-based. Particulars: HL-60, 48 h.
Experiment [12] deals with HL-60. Kind of experiment: Cytotoxicity against VCR-resistance human HL60 cells after 48 hrs by sulforhodamine B assay. The class given is functional, cell-based. Particulars: HL-60, 48 h.
In the next experiment the test system is SH-SY5Y. Kind of experiment: Cytotoxicity against human SH-SY5Y cells after 48 hrs by sulforhodamine B assay. The class given is functional, cell-based.
In experiment [13] the target is T1, Sphingosine kinase 1. Kind of experiment: Competitive inhibition of recombinant sphingosine kinase 1 using D-erythro-sphingosine as substrate by Lineweaver-Burke plot analysis. In a few lines: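 Recombinant His6X-tagged SphK1, affinity purified from HEK293 overexpression, assayed with varying D-erythro-sphingosine concentrations, with inhibitor absent or at 10 and 17 µM. Sph delivered in SKAAB buffer without BSA conjugation or Triton X-100 micelles. DMSO ≤5% of reaction. Ki and mechanism from linear regression.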

The next experiment deals with A549. Kind of experiment: Ratio of compound cytotoxicity at 1 uM to SKI-I cytotoxicity for human A549 cells.
The target of experiment [14] is T2, Sphingosine kinase 2 (Homo sapiens). Kind of experiment: Inhibition of sphingosine kinase 2. In a few lines:
as §1

Molecules are shown by their SMILES. Activity calls are given as the source filed them. No cut-off for these calls is given here.

T1 sequence (Q9NYA1 whole entry): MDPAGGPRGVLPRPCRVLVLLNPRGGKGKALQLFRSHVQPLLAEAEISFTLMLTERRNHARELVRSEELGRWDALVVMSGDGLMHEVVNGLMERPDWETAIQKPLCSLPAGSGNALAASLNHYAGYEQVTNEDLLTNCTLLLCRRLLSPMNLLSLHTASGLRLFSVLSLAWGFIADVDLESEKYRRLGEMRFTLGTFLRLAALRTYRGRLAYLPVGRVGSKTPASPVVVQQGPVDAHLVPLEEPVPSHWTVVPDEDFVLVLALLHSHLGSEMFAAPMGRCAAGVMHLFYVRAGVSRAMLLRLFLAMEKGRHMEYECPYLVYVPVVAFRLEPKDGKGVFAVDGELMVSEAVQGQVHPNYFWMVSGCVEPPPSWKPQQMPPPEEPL

`COc1ccc(-c2cc(C(=O)N/N=C(\C)c3ccc(Cl)cc3)[nH]n2)cc1`: the inhibition on Sphingosine kinase 1 [1] was 46.8%.
Same read-out and setting: the same measure for `COc1ccc(-c2cc(C(=O)N/N=C/c3ccc(C(C)C)cc3)[nH]n2)cc1`: 15.3%; for `COc1ccc(-c2cc(C(=O)N/N=C/c3ccc4ccccc4c3)[nH]n2)cc1`: 52.5%.
Still for that read-out and setting: as for `O=C(N/N=C/c1ccc(O)cc1O)c1cc(-c2ccc3ccccc3c2)n[nH]1`, the figure is 39.5%; as for `COc1ccc(-c2cc(C(=O)N/N=C/c3cc(O)cc(O)c3)[nH]n2)cc1`, 12.5%; as for `COc1ccc(-c2cc(C(=O)N/N=C/c3ccc(OC)c(OC)c3)[nH]n2)cc1`, 44.5%.
Consider `COc1ccc(-c2cc(C(=O)N/N=C(\C)c3ccc(OC)c(OC)c3)[nH]n2)cc1`, for which the inhibition entry at Sphingosine kinase 1 [2] and on Sphingosine kinase 1 [4] was “Active” in each case. For the same molecule, in experiment [3], the inhibition entry was “inactive”. For the same molecule, the IC50 with MCF7 [5] came to 1300 nM; in the experiment with MCF7 [6], 1800 nM; in experiment [7] it was 1500 nM; in the experiment on NCI-H460 it was 300 nM; in the experiment with NCI-H226, 300 nM; with U-251, 500 nM. For the same molecule, the IC50 in [8] was determined as 600 nM; with PANC-1, 100 nM; in the experiment with MIA PaCa-2, 100 nM; with BXPC-3, 200 nM; in [9], 500 nM; in experiment [10], 200 nM. For the same molecule, the IC50 in the experiment with HL-60 [11] is 200 nM; in the experiment on HL-60 [12] it was 200 nM; in the experiment with SH-SY5Y it was 300 nM. Besides, the Ki at Sphingosine kinase 1 [13] was 1330 nM. Moreover, on Sphingosine kinase 1 [1], the inhibition was 59.6%. Besides, in the experiment on A549, the cytotoxicity ratio worked out at 1.37.
On to `COc1ccc(/C(C)=N/NC(=O)c2cc(-c3ccc(C)cc3)n[nH]2)cc1OC`, for which, at Sphingosine kinase 1 [1], the inhibition was determined as 21.8%.
In the case of `O=C(N/N=C/c1cccc(O)c1)c1cc(-c2ccc3ccccc3c2)n[nH]1`, at Sphingosine kinase 1 [1], the inhibition stood at 25.1%.
The same measure, in the same setting: as for `Cc1ccc(-c2cc(C(=O)N/N=C/c3ccccc3O)[nH]n2)cc1`, the figure is 9.8%.
Still for that read-out and setting: the same measure for `COc1ccc(-c2cc(C(=O)N/N=C/c3ccc(O)cc3O)[nH]n2)cc1`: 30.8%.
On the same count and under the same terms, as for `CCN(CC)c1ccc(/C=N/NC(=O)c2cc(-c3ccc(OC)cc3)n[nH]2)cc1`, the figure is 38%.
For the molecule `O=C(N/N=C/c1ccccc1O)c1cc(-c2ccccc2)n[nH]1`, the inhibition on Sphingosine kinase 1 [1] came to 11.9%.
Turning to `COc1ccc(-c2cc(C(=O)N/N=C/c3ccccc3O)[nH]n2)cc1`, the inhibition on Sphingosine kinase 1 [1] came out at 33.5%.
The same measure, in the same setting: the same measure for `COc1ccc(-c2cc(C(=O)N/N=C/c3cccc(O)c3)[nH]n2)cc1`: 15.5%; for `O=C(N/N=C/c1ccc(O)cc1)c1cc(-c2ccc3ccccc3c2)n[nH]1`: 28%.
Still for that read-out and setting: as for `COc1ccc(-c2cc(C(=O)N/N=C/c3ccc(O)cc3)[nH]n2)cc1`, the figure is 14.3%.
As to `O=C(N/N=C/c1c(O)ccc2ccccc12)c1cc(-c2ccc3ccccc3c2)n[nH]1`, the inhibition entry in experiment [14] was “Dose-dependent effect”. The inhibition result on Sphingosine kinase 1 [4] is “Active”. Besides, on Sphingosine kinase 1 [13], the inhibition constant Ki is 1060 nM.
As for `COc1ccc(-c2cc(C(=O)N/N=C/c3ccc(F)cc3)[nH]n2)cc1`, on Sphingosine kinase 1 [1], the inhibition worked out at 27.4%.
On the same count and under the same terms, as for `O=C(N/N=C/c1ccccc1O)c1cc(-c2ccc3ccccc3c2)n[nH]1`, the figure is 59.3%.

Source of the values: ChEMBL document CHEMBL1287751, “Development of a sphingosine kinase 1 specific small-molecule inhibitor” (Bioorg Med Chem Lett, 2010).
